Active and inactive are the calls of the source. The rule behind the calls is not given here.
Legend:
Brain = experiment: (§1) Fraction unbound in rat brain; assay type: ADME, tissue-based
[1] = biological target: T1, Sodium-dependent noradrenaline transporter (Homo sapiens, UniProt P23975); experiment: Displacement of [3H]nisoxetine from human recombinant NET expressed in BacMam virus-transduced cells by scintillation proximity assay; assay type: cell-based
Summary of the method: (§2)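 BacMam-transduced membranes in SPA format. SERT: 1 mg/mL beads, 6 μg/mL membranes, 3 nM [3H]citalopram. NET: 2 mg/mL beads, 40 μg/mL membranes, 10 nM [3H]nisoxetine. Incubated overnight at room temperature; pKi from pIC50 by Cheng-Prusoff.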

[2] = Bioavailability in rat; assay type: ADME, organism-based; settings: in vivo
[3] = Volume of distribution in rat; assay type: ADME, organism-based; settings: in vivo
[4] = Blood clearance in rat; assay type: ADME, organism-based
[5] = biological target: T2, Sodium-dependent dopamine transporter (Homo sapiens, UniProt Q01959); experiment: Displacement of [3H]WIN-35428 from human recombinant DAT expressed in BacMam virus-transduced cells by scintillation proximity assay; assay type: cell-based
T2 sequence (Q01959 whole entry): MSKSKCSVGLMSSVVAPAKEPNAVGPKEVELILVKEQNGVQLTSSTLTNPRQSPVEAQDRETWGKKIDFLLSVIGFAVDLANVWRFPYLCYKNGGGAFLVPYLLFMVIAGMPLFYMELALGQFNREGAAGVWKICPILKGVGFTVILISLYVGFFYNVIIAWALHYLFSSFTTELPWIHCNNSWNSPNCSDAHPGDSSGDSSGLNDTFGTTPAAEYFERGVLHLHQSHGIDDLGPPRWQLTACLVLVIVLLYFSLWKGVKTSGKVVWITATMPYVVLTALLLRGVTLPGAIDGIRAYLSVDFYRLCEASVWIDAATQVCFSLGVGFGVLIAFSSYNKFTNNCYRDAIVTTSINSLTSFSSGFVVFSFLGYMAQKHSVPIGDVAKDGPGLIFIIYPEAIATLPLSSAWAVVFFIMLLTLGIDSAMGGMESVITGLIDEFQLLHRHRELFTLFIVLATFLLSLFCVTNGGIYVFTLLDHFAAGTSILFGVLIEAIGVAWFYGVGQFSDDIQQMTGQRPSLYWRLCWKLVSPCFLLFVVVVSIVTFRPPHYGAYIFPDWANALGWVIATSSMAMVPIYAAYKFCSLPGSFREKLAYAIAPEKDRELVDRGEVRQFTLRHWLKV

[6] = Half life in rat; assay type: ADME, organism-based; settings: in vivo
[7] = biological target: T3, Sodium-dependent serotonin transporter (Homo sapiens, UniProt P31645); experiment: Displacement of [3H]citalopram from human recombinant SERT expressed in BacMam virus-transduced cells by scintillation proximity assay; assay type: cell-based; summary of the method: as §2
T3 sequence (P31645 whole entry): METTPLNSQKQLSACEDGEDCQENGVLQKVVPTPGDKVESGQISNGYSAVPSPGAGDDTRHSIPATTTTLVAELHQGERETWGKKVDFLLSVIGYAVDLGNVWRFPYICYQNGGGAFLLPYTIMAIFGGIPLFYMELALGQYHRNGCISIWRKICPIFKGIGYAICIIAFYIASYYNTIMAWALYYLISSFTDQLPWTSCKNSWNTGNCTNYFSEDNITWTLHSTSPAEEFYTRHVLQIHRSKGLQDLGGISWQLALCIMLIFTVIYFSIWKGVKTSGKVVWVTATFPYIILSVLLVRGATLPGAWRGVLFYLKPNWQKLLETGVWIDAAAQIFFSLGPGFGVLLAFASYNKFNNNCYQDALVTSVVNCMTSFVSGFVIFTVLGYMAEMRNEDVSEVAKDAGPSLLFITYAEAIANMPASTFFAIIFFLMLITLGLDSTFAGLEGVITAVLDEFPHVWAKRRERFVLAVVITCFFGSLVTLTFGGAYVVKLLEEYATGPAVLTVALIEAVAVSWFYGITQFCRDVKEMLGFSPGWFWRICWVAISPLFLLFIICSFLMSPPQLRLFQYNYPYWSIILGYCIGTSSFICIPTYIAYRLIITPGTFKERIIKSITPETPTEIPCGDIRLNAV

Mus musculus [8] = experiment: Potentiation of 5-hydroxytryptophan-induced stereotpic behavior in po dosed CD1 mouse administered 120 mins before 5HTP challenge measured for 30 mins; assay type: functional, organism-based
Summary of the method: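 CD-1 mice dosed orally 120 min before 5-HTP (100 mg/kg ip). Videotaped for 30 min and scored for hyperlocomotion, hind-limb abduction, flat body posture, head twitches/tremor and body tremor.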

Homo sapiens = species on record: Homo sapiens; experiment: Selectivity for human recombinant SERT over human recombinant DAT
Rattus norvegicus [9] = experiment: Increase in extracellular serotonin level in frontal cortex of free moving CD rat at 1 mg/kg, ip after 3 hrs by microdialysis; assay type: functional, organism-based; parameters: dose 1 mg/kg
Summary of the method: (§3)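 Male CD rats, 280-310 g, with microdialysis probe in left medial prefrontal cortex, freely moving, locomotion recorded at the same time. Dosed ip at 0.1, 0.3 or 1 mg/kg. Dialysate collected every 20 min after 2 h of perfusion, for 3 h post dose. NA, DA and 5-HT by HPLC with electrochemical detection; two-way repeated-measures ANOVA.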

Mus musculus [10] = experiment: Increase in spontaneous locomotor activity in CD1 mouse at 3 mg/kg, po administered 120 mins before test measured for 30 mins; assay type: functional, organism-based; parameters: dose 3 mg/kg
Summary of the method: (§4)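 CD-1 mice dosed orally at 3, 10 or 30 mg/kg, 120 min before test. Total distance travelled recorded over 30 min in infrared activity boxes.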

Mus musculus [11] = experiment: Increase in spontaneous locomotor activity in CD1 mouse at 10 mg/kg, po administered 120 mins before test measured for 30 mins; assay type: functional, organism-based; parameters: dose 10 mg/kg; summary of the method: as §4
Rattus norvegicus [12] = experiment: Enhancement of locomotor activity of CD rat at 1 mg/kg, ip; assay type: functional, organism-based; parameters: dose 1 mg/kg; summary of the method: as §3
Mus musculus [13] = experiment: Antidepressant-like activity in CD1 mouse assessed as reduction in immobility time at 10 mg/kg, po administered 120 mins before test by forced swimming test; assay type: functional, organism-based; parameters: dose 10 mg/kg
Summary of the method: (§5)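 Naive male CD-1 mice, 25-30 g, dosed orally 120 min before the swim test. Immobility (floating upright, only small movements to keep the head above water) was scored over the last 4 min of a 6 min session by an observer blind to treatment, from video.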

Mus musculus [14] = experiment: Antidepressant-like activity in CD1 mouse assessed as reduction in immobility time at 3 mg/kg, po administered 120 mins before test by forced swimming test; assay type: functional, organism-based; parameters: dose 3 mg/kg; summary of the method: as §5
Mus musculus [15] = experiment: Increase in spontaneous locomotor activity in CD1 mouse at 30 mg/kg, po administered 120 mins before test measured for 30 mins; assay type: functional, organism-based; parameters: dose 30 mg/kg; summary of the method: as §4
Rattus norvegicus [16] = experiment: Increase in extracellular dopamine level in frontal cortex of free moving CD rat at 1 mg/kg, ip after 3 hrs by microdialysis; assay type: functional, organism-based; parameters: dose 1 mg/kg; summary of the method: as §3
Rattus norvegicus [17] = experiment: Increase in extracellular norepinephrine level in frontal cortex of free moving CD rat at 1 mg/kg, ip after 3 hrs by microdialysis; assay type: functional, organism-based; parameters: dose 1 mg/kg; summary of the method: as §3
Liver microsomes [18] = experiment: Intrinsic clearance in rat liver microsomes assessed per gram of protein at 0.5 uM after 30 mins by HPLC-MS/MS analysis; assay type: ADME, Microsome; settings: microsomes, 0.5 h, 0.5 µM
Summary of the method: (§6)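 Compound at 0.5 μM with rat or human liver microsomes (0.5 mg protein/mL), 50 mM phosphate, pH 7.4, 37 °C, started with NADPH. Sampled at 0-30 min, acetonitrile quench, HPLC-MS/MS. CLi from first-order elimination constant, scaled assuming 52.5 mg microsomal protein/g.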

Cytochrome P450 2C9 = Cytochrome P450 2C9 (Homo sapiens, UniProt P11712); experiment: Inhibition of human CYP2C9 by fluorescence assay; assay type: ADME
Summary of the method: (§7)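 Recombinant human P450 bactosomes (0.1 mg/mL) in 50 mM phosphate, pH 7.4. Test compound at 0.1-10 μM, preincubated 10 min at 37 °C with fluorogenic substrate: ethoxyresorufin 0.5 μM (1A2), FCA 50 μM (2C9), BMC 10 μM (2C19), MMC 10 μM (2D6).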

[19] = biological target: 5-hydroxytryptamine receptor 2A (Homo sapiens, UniProt P28223); experiment: Inhibition of 5HT2A receptor
[20] = biological target: T4, Voltage-gated inwardly rectifying potassium channel KCNH2 (Homo sapiens, UniProt Q12809); experiment: Inhibition of human ERG assessed as blockade of channel current by electrophysiology assay
T4 sequence (Q12809 whole entry): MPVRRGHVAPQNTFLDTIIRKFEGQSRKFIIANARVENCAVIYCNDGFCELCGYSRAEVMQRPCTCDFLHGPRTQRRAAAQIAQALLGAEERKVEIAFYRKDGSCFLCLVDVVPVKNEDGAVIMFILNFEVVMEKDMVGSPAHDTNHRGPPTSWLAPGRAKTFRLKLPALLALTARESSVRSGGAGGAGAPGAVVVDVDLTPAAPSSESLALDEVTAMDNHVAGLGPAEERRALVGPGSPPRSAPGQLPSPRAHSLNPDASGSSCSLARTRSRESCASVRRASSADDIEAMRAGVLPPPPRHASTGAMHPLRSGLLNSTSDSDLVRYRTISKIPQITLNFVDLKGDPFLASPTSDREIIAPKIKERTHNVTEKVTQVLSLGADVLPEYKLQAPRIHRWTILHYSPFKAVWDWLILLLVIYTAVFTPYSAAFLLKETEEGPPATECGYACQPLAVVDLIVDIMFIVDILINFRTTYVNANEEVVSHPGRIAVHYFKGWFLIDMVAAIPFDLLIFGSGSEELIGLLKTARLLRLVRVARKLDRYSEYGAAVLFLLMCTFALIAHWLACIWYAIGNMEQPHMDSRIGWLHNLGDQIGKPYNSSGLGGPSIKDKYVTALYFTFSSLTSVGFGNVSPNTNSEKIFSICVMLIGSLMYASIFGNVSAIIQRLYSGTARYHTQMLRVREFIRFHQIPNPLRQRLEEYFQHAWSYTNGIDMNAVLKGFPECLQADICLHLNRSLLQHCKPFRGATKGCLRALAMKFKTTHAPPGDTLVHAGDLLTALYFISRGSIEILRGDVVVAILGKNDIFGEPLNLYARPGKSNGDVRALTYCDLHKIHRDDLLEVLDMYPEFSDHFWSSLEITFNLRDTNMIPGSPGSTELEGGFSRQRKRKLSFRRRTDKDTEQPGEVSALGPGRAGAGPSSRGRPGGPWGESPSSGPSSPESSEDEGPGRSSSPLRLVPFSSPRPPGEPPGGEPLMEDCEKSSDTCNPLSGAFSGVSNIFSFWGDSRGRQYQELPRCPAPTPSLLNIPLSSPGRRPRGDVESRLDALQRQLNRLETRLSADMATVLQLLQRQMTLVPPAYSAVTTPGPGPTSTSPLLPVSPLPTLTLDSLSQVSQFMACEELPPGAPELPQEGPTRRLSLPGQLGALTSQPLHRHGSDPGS

[21] = biological target: Sodium-dependent serotonin transporter (Mus musculus, UniProt Q60857); experiment: Displacement of [3H]citalopram from mouse cortex SERT by filtration binding assay
Sequence of Sodium-dependent serotonin transporter (Mus musculus, UniProt Q60857) (Q60857 whole entry): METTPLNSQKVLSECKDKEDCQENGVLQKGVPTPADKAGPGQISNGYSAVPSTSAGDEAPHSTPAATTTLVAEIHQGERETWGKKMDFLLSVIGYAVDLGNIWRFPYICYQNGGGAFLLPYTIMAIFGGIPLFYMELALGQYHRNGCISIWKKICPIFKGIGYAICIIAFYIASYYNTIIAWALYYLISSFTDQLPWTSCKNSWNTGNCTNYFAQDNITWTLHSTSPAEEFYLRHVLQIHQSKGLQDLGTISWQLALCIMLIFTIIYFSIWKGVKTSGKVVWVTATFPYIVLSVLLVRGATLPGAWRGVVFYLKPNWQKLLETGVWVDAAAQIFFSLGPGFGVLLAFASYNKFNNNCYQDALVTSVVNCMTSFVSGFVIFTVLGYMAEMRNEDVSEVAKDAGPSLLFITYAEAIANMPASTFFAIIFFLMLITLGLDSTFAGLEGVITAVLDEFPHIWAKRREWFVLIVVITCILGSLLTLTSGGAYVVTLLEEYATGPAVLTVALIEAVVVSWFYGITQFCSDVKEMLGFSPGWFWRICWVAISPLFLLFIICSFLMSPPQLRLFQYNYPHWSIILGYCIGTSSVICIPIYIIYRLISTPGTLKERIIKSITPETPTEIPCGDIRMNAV
Summary of the method: (§8)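 Native brain tissue filtration binding, run as for the recombinant transporters. SERT on rat or mouse cortex (20 and 7 μg protein/well respectively). NET on rat hippocampus (40 μg/well). DAT on rat striatum (20 μg/well).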

[22] = biological target: T2, Sodium-dependent dopamine transporter; experiment: Inhibition of [3H]dopamine reuptake at human DAT expressed in LLCPK cells by scintillation proximity assay; assay type: cell-based
Summary of the method: (§9)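 Uptake-SPA on stably transfected LLCPK cells in HEPES buffer, pH 7.4. SERT: 25000 cells/well, 1.5 mg/mL beads, 35 nM [3H]serotonin. NET: 50000 cells/well, 1.5 mg/mL beads, 45 nM [3H]noradrenalin. DAT: 75000 cells/well, 2 mg/mL beads, 75 nM [3H]dopamine. Concentrations are those of the substrate addition. 1 h at room temperature; 4-parameter fit.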

[23] = biological target: T4, Voltage-gated inwardly rectifying potassium channel KCNH2; experiment: Displacement of [3H][…] from human ERG by scintillation proximity assay
Summary of the method: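 SPA-format [³H]dofetilide binding to hERG, with bound signal read on a plate imager. The value is reported as a binding pKi.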

[24] = biological target: Sodium-dependent serotonin transporter (Rattus norvegicus, UniProt P31652); experiment: Displacement of [3H]citalopram from rat cortex SERT by filtration binding assay; summary of the method: as §8
[25] = as §1; assay type: ADME, tissue-based; settings: brain
[26] = biological target: Alpha-1A adrenergic receptor (Homo sapiens, UniProt P35348); experiment: Inhibition of adrenergic alpha1A receptor
Transporter = Transporter (Rattus norvegicus, UniProt Q63380); experiment: Displacement of [N-methyl-3H]nisoxetine from rat hippocampus NET by filtration binding assay; assay type: tissue-based; summary of the method: as §8
Sequence of Transporter (Q63380 whole entry): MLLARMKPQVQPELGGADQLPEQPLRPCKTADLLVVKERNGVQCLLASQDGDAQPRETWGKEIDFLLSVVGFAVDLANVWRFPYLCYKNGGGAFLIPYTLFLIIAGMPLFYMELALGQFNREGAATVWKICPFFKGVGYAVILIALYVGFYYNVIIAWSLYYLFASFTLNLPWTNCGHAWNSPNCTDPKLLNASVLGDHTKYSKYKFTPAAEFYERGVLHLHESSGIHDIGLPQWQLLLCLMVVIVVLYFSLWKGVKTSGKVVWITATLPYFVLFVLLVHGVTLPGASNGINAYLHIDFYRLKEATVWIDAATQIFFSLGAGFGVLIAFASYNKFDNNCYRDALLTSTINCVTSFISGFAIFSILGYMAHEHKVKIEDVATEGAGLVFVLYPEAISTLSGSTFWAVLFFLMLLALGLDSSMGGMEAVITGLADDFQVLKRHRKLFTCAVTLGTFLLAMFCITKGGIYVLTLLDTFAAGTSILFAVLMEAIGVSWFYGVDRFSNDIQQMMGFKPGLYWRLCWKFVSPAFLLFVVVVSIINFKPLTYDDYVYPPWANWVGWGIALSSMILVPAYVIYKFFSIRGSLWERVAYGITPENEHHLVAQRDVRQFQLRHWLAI

[27] = biological target: Muscarinic acetylcholine receptor M3 (Homo sapiens, UniProt P20309); experiment: Inhibition of muscarinic M3 receptor
[28] = biological target: Muscarinic acetylcholine receptor M4 (Homo sapiens, UniProt P08173); experiment: Inhibition of muscarinic M4 receptor
[29] = biological target: T3, Sodium-dependent serotonin transporter; experiment: Inhibition of [3H]serotonin reuptake at human SERT expressed in LLCPK cells by scintillation proximity assay; assay type: cell-based; summary of the method: as §9
[30] = biological target: Muscarinic acetylcholine receptor M2 (Homo sapiens, UniProt P08172); experiment: Inhibition of muscarinic M2 receptor
Liver microsomes [31] = experiment: Intrinsic clearance in human liver microsomes assessed per gram of protein at 0.5 uM after 30 mins by HPLC-MS/MS analysis; assay type: ADME, Microsome; settings: microsomes, 0.5 h, 0.5 µM; summary of the method: as §6
Histamine H1 receptor = Histamine H1 receptor (Homo sapiens, UniProt P35367); experiment: Inhibition of histamine H1 receptor
Cytochrome P450 2D6 = Cytochrome P450 2D6 (Homo sapiens, UniProt P10635); experiment: Inhibition of human […] by fluorescence assay; assay type: ADME; summary of the method: as §7
[32] = Ratio of drug level in brain to blood in rat; assay type: ADME, tissue-based; settings: read-out: BBR
[33] = biological target: Sodium-dependent dopamine transporter (Rattus norvegicus, UniProt P23977); experiment: Displacement of [N-methyl-3H]WIN-35428 from rat striatum DAT by filtration binding assay; summary of the method: as §8
[34] = biological target: T1, Sodium-dependent noradrenaline transporter; experiment: Inhibition of [3H]noradrenalin reuptake at human NET expressed in LLCPK cells by scintillation proximity assay; assay type: cell-based; summary of the method: as §9
[35] = biological target: Muscarinic acetylcholine receptor M1 (Homo sapiens, UniProt P11229); experiment: Inhibition of muscarinic M1 receptor
Cytochrome P450 3A4 = Cytochrome P450 3A4 (Homo sapiens, UniProt P08684); experiment: Inhibition of human CYP3A4 by fluorescence assay
[36] = biological target: Muscarinic acetylcholine receptor M5 (Homo sapiens, UniProt P08912); experiment: Inhibition of muscarinic M5 receptor
Sequence of Muscarinic acetylcholine receptor M5 (P08912 whole entry): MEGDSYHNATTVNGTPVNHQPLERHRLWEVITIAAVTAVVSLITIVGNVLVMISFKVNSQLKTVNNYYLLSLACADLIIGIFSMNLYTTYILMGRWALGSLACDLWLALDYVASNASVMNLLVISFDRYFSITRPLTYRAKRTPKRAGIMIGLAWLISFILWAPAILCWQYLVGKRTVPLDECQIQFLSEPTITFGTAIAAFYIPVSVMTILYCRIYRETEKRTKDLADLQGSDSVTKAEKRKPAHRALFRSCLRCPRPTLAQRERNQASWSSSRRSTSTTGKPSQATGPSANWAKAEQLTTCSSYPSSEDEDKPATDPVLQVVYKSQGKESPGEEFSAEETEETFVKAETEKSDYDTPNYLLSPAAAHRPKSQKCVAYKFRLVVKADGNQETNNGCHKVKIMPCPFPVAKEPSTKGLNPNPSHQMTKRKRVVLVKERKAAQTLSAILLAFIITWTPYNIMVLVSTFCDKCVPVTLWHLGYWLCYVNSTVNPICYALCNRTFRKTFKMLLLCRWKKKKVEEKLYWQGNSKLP

Cytochrome P450 2C19 = Cytochrome P450 2C19 (Homo sapiens, UniProt P33261); experiment: Inhibition of human CYP2C19 by fluorescence assay; assay type: ADME; summary of the method: as §7
Cytochrome P450 1A2 = biological target: T5, Cytochrome P450 1A2 (Homo sapiens, UniProt P05177); experiment: Inhibition of human CYP1A2 by fluorescence assay; assay type: ADME; summary of the method: as §7
T5 sequence (P05177 whole entry): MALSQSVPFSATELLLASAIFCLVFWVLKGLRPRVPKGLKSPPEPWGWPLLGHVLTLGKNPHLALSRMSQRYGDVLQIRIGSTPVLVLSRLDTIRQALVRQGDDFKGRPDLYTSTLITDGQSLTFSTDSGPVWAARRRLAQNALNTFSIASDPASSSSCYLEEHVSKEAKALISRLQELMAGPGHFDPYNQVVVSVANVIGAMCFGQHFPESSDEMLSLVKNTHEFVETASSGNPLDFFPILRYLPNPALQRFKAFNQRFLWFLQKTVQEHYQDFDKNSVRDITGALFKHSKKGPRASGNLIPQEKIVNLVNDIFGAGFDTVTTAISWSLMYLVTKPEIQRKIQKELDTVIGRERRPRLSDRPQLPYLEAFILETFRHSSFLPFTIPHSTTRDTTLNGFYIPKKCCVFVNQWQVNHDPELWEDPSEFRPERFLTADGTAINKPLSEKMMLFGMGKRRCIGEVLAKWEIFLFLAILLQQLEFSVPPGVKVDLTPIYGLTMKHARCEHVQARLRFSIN

T1 sequence (P23975 whole entry): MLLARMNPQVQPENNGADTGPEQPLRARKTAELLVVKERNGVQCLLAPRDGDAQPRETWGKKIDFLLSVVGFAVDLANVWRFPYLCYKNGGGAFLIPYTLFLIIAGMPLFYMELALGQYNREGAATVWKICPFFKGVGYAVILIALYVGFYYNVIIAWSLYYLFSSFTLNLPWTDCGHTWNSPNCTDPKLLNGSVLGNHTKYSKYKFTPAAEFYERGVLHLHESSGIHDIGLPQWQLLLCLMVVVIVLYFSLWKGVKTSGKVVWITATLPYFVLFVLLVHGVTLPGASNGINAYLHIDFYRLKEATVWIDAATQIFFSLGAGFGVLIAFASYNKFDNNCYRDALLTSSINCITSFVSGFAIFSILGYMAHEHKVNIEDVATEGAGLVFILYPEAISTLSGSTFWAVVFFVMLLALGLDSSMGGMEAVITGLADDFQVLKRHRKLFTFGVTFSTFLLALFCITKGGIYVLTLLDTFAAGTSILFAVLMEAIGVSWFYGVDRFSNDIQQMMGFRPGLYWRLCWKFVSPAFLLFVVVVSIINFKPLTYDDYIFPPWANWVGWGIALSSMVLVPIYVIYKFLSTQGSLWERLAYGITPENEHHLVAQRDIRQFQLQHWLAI

FC(F)(F)COC[C@H]1[C@@H]2CNC[C@@]21c1ccc(Cl)c(Cl)c1
Fu (Brain): 0.6%
Ki [1]: 347 nM
bioavailability [2]: 41%
Vd [3]: 3.2 L/kg
clearance [4]: 42 mL/min/kg
Ki [5]: 631 nM
half-life [6]: 1.4 h
Ki [7]: 56.2 nM

CCOC[C@H]1[C@@H]2CNC[C@@]21c1ccc(Cl)c(Cl)c1 [listing 1 of 2 here]
Activity (Mus musculus [8]): Dose-dependent effect
Selectivity ratio (Homo sapiens): 50
Activity (Rattus norvegicus [9]): Active
Activity (Mus musculus [10]): inactive
Activity (Mus musculus [11]): Active
Activity (Rattus norvegicus [12]): Active
Activity (Mus musculus [13]): Active
Activity (Mus musculus [14]): Active
Activity (Mus musculus [15]): inactive
Activity (Rattus norvegicus [16]): Active
Activity (Rattus norvegicus [17]): Active

CCOC[C@H]1[C@@H]2CNC[C@@]21c1ccc(Cl)c(Cl)c1 [listing 2 of 2 here]
CL (Liver microsomes [18]): 1.3 mL/min/g
IC50 (Cytochrome P450 2C9): > 9000 nM
Ki [19]: 158 nM
IC50 [20]: 4200 nM
Ki [21]: 0.851 nM
IC50 [22]: 5.01 nM
Ki [23]: 12600 nM
Ki [24]: 0.676 nM
fraction unbound [25]: 0.014
Ki [1]: 0.501 nM
Ki [26]: 200 nM
Ki (Transporter): 0.135 nM
Ki [27]: 63.1 nM
Ki [28]: 251 nM
bioavailability [2]: 61%
IC50 [29]: 1.26 nM
Ki [30]: 200 nM
CL (Liver microsomes [31]): 1.2 mL/min/g
Vd [3]: 1.4 L/kg
clearance [4]: 18 mL/min/kg
Ki (Histamine H1 receptor): 1000 nM
IC50 (Cytochrome P450 2D6): 4000 nM
Kp [32]: 4.6
Ki [33]: 13.5 nM
IC50 [34]: 0.158 nM
Ki [35]: 158 nM
Ki [5]: 7.94 nM
IC50 (Cytochrome P450 3A4): > 9000 nM
Ki [36]: 100 nM
IC50 (Cytochrome P450 2C19): > 9000 nM
IC50 (Cytochrome P450 1A2): > 9000 nM
half-life [6]: 1.2 h
Ki [7]: 0.158 nM

Reference: ChEMBL document CHEMBL1157620, “1-(Aryl)-6-[alkoxyalkyl]-3-azabicyclo[3.1.0]hexanes and 6-(aryl)-6-[alkoxyalkyl]-3-azabicyclo[3.1.0]hexanes: a new series of potent and selective triple reuptake inhibitors” (J Med Chem, 2010)
